Test results from ChEMBL document CHEMBL1811814, “Synthesis and evaluation of indole, pyrazole, chromone and pyrimidine based conjugates for tumor growth inhibitory activities--development of highly efficacious cytotoxic agents” (Eur J Med Chem, 2010).

Columns and labels:
Format in all cases: functional
SK-MEL-5 [1] = test: Growth inhibition of human SK-MEL-5 cells assessed tumor cell growth at 10^-5 M; parameters: scale not given: the % may be the effect or the level left
In short: (§1)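 NCI 60-human-tumor-cell-line panel screen. Each compound was tested at a single concentration of 10^-5 M, and percent growth of tumor cells was recorded for each cell line. Growth inhibition was expressed from these percent-growth values.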

SNB-19 = test: Growth inhibition of human SNB19 cells assessed tumor cell growth at 10^-5 M; parameters: scale not given: the % may be the effect or the level left
In short: (§2)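 Single-dose screen at 10^-5 M across the 60 human tumor cell line panel, run to NCI standards. The value is the percent growth of each cell line in the presence of compound. Compounds active at this dose moved on to five-concentration testing (10^-4 to 10^-8 M).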

786-0 [2] = test: Growth inhibition of human 786-0 cells
CAKI-1 [3] = test: Growth inhibition of human Caki1 cells
CCRF-CEM [4] = test: Growth inhibition of human CCRF-CEM cells
UO-31 [5] = test: Growth inhibition of human UO31 cells
A498 = test: Growth inhibition of human A498 cells assessed tumor cell growth at 10^-5 M; parameters: scale not given: the % may be the effect or the level left; in short: as §1
NCI/ADR-RES = test: Growth inhibition of human NCI/ADR-RES cells assessed tumor cell growth at 10^-5 M; parameters: scale not given: the % may be the effect or the level left; in short: as §1
786-0 [6] = test: Growth inhibition of human 786-0 cells assessed tumor cell growth at 10^-5 M; parameters: scale not given: the % may be the effect or the level left; in short: as §1
SNB-75 = test: Growth inhibition of human SNB75 cells
RXF 393 = test: Growth inhibition of human RXF393 cells assessed tumor cell growth at 10^-5 M; parameters: scale not given: the % may be the effect or the level left; in short: as §1
NCI-H522 [7] = test: Growth inhibition of human NCI-H522 cells assessed tumor cell growth at 10^-5 M; parameters: scale not given: the % may be the effect or the level left; in short: as §1
CAKI-1 [8] = test: Growth inhibition of human Caki1 cells assessed tumor cell growth at 10^-5 M; parameters: scale not given: the % may be the effect or the level left; in short: as §1
OVCAR-8 = test: Growth inhibition of human OVCAR8 cells
[9] = Growth inhibition of human Hs 578T cells assessed tumor cell growth at 10^-5 M; parameters: scale not given: the % may be the effect or the level left; in short: as §1
MDA-MB-231 = test: Growth inhibition of human MDA-MB-231 cells
OVCAR-3 = test: Growth inhibition of human OVCAR3 cells
Malme-3M = test: Growth inhibition of human MALME-3M cells assessed tumor cell growth at 10^-5 M; parameters: scale not given: the % may be the effect or the level left; in short: as §1
SF-295 [10] = test: Growth inhibition of human SF295 cells assessed tumor cell growth at 10^-5 M; parameters: scale not given: the % may be the effect or the level left; in short: as §1
BT-549 [11] = test: Growth inhibition of human BT549 cells assessed tumor cell growth at 10^-5 M; parameters: scale not given: the % may be the effect or the level left; in short: as §1
ACHN = test: Growth inhibition of human ACHN cells assessed tumor cell growth at 10^-5 M; parameters: scale not given: the % may be the effect or the level left; in short: as §1
HCT-15 = test: Growth inhibition of human HCT15 cells assessed tumor cell growth at 10^-5 M; parameters: scale not given: the % may be the effect or the level left; in short: as §1
HT-29 = test: Growth inhibition of human HT-29 cells assessed tumor cell growth at 10^-5 M; parameters: scale not given: the % may be the effect or the level left; in short: as §1
SF-295 [12] = test: Growth inhibition of human SF295 cells
M14 [13] = test: Growth inhibition of human M14 cells assessed tumor cell growth at 10^-5 M; parameters: scale not given: the % may be the effect or the level left; in short: as §1
COLO 205 = test: Growth inhibition of human COLO205 cells
SK-OV-3 = test: Growth inhibition of human SKOV3 cells assessed tumor cell growth at 10^-5 M; parameters: scale not given: the % may be the effect or the level left; in short: as §1
EKVX = test: Growth inhibition of human EKVX cells assessed tumor cell growth at 10^-5 M; parameters: scale not given: the % may be the effect or the level left; in short: as §1
NCI-H522 [14] = test: Growth inhibition of human NCI-H522 cells
SK-MEL-5 [15] = test: Growth inhibition of human SK-MEL-5 cells
MDA-MB-468 = test: Growth inhibition of human MDA-MB-468 cells
[16] = Growth inhibition of human Hs 578T cells
HOP-62 = test: Growth inhibition of human HOP62 cells
UO-31 [17] = test: Growth inhibition of human UO31 cells assessed tumor cell growth at 10^-5 M; parameters: scale not given: the % may be the effect or the level left; in short: as §2
CCRF-CEM [18] = test: Growth inhibition of human CCRF-CEM cells assessed tumor cell growth at 10^-5 M; parameters: scale not given: the % may be the effect or the level left; in short: as §1
IGROV-1 = test: Growth inhibition of human IGROV1 cells
In short: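 Follow-up panel testing at five concentrations (10^-4, 10^-5, 10^-6, 10^-7 and 10^-8 M) across the 60 human tumor cell lines. GI50 was obtained for each line from the concentration-response data, with the panel average GI50 also reported.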

TK-10 = test: Growth inhibition of human TK10 cells
SF-268 = test: Growth inhibition of human SF268 cells
HOP-92 = test: Growth inhibition of human HOP92 cells
MOLT-4 = test: Growth inhibition of human MOLT4 cells
[19] = Growth inhibition of human […] cells assessed tumor cell growth at 10^-5 M; parameters: scale not given: the % may be the effect or the level left; in short: as §1
UACC-257 = test: Growth inhibition of human UACC257 cells assessed tumor cell growth at 10^-5 M; parameters: scale not given: the % may be the effect or the level left; in short: as §2
U-251 = test: Growth inhibition of human U251 cells assessed tumor cell growth at 10^-5 M; parameters: scale not given: the % may be the effect or the level left; in short: as §2
DU-145 = test: Growth inhibition of human DU145 cells
M14 [20] = test: Growth inhibition of human M14 cells
PC-3 = test: Growth inhibition of human PC3 cells
BT-549 [21] = test: Growth inhibition of human BT549 cells
OVCAR-5 [22] = test: Growth inhibition of human OVCAR5 cells assessed tumor cell growth at 10^-5 M; parameters: scale not given: the % may be the effect or the level left; in short: as §1
MDA-MB-435 = test: Growth inhibition of human MDA-MB-435 cells assessed tumor cell growth at 10^-5 M; parameters: scale not given: the % may be the effect or the level left; in short: as §1
SR = test: Growth inhibition of human SR cells assessed tumor cell growth at 10^-5 M; parameters: scale not given: the % may be the effect or the level left; in short: as §2
NCI-H226 = test: Growth inhibition of human NCI-H226 cells assessed tumor cell growth at 10^-5 M; parameters: scale not given: the % may be the effect or the level left; in short: as §1
SN12C = test: Growth inhibition of human SN12C cells assessed tumor cell growth at 10^-5 M; parameters: scale not given: the % may be the effect or the level left; in short: as §1
OVCAR-5 [23] = test: Growth inhibition of human OVCAR5 cells
SF-539 = test: Growth inhibition of human SF539 cells
[24] = read-out: LC50 (the source's name)

Structure (SMILES): CC1=NN(c2cccc(Cl)c2)C(=O)/C1=C\C=C\c1ccccc1
- Activity (SK-MEL-5 [1]): 5.05%
- Activity (SNB-19): 37.51%
- GI50 (786-0 [2]): 2.1 µM
- CC50 (786-0 [2]; [24]): 10.2 µM
- GI50 (CAKI-1 [3]): 1.9 µM
- CC50 (CAKI-1 [3]; [24]): > 100 µM
- GI50 (CCRF-CEM [4]): 3.1 µM
- CC50 (CCRF-CEM [4]; [24]): > 100 µM
- GI50 (UO-31 [5]): 1.6 µM
- CC50 (UO-31 [5]; [24]): 7.5 µM
- Activity (A498): 109.76%
- Activity (NCI/ADR-RES): -17.49%
- Activity (786-0 [6]): 35.48%
- GI50 (SNB-75): 7 µM
- CC50 (SNB-75; [24]): > 100 µM
- Activity (RXF 393): -87.73%
- Activity (NCI-H522 [7]): 34.37%
- Activity (CAKI-1 [8]): 52.22%
- GI50 (OVCAR-8): 2.6 µM
- CC50 (OVCAR-8; [24]): > 100 µM
- Activity [9]: 132.74%
- GI50 (MDA-MB-231): 2.2 µM
- CC50 (MDA-MB-231; [24]): > 100 µM
- GI50 (OVCAR-3): 2.1 µM
- CC50 (OVCAR-3; [24]): 8.9 µM
- Activity (Malme-3M): 115.91%
- Activity (SF-295 [10]): 101.1%
- Activity (BT-549 [11]): 78.36%
- Activity (ACHN): -51.29%
- Activity (HCT-15): 5%
- Activity (HT-29): -29.51%
- GI50 (SF-295 [12]): 3.1 µM
- CC50 (SF-295 [12]; [24]): > 100 µM
- Activity (M14 [13]): 14.42%
- GI50 (COLO 205): 2.3 µM
- LC50 (COLO 205): > 100 µM
- Activity (SK-OV-3): 48.42%
- Activity (EKVX): 87.07%
- GI50 (NCI-H522 [14]): 2.6 µM
- LC50 (concentration killing 50% of cells) (NCI-H522 [14]): > 100 µM
- GI50 (SK-MEL-5 [15]): 2.2 µM
- CC50 (SK-MEL-5 [15]; [24]): 20.8 µM
- GI50 (MDA-MB-468): 1.6 µM
- CC50 (MDA-MB-468; [24]): 39.8 µM
- GI50 [16]: 1.6 µM
- CC50 [16, 24]: > 100 µM
- GI50 (HOP-62): 3.1 µM
- CC50 (HOP-62; [24]): 57.5 µM
- Activity (UO-31 [17]): 69.7%
- Activity (CCRF-CEM [18]): 2.35%
- GI50 (IGROV-1): 1.6 µM
- CC50 (IGROV-1; [24]): 16.5 µM
- GI50 (TK-10): 3.1 µM
- CC50 (TK-10; [24]): > 100 µM
- GI50 (SF-268): 2.3 µM
- CC50 (SF-268; [24]): > 100 µM
- GI50 (HOP-92): 4.6 µM
- CC50 (HOP-92; [24]): > 100 µM
- GI50 (MOLT-4): 3.1 µM
- LC50 (MOLT-4): > 100 µM
- Activity [19]: 15.38%
- Activity (UACC-257): 63.3%
- Activity (U-251): -57.37%
- GI50 (DU-145): 2.8 µM
- CC50 (DU-145; [24]): 53.7 µM
- GI50 (M14 [20]): 1.6 µM
- CC50 (M14 [20]; [24]): 7.5 µM
- GI50 (PC-3): 2.9 µM
- CC50 (PC-3; [24]): > 100 µM
- GI50 (BT-549 [21]): 1.6 µM
- CC50 (BT-549 [21]; [24]): 6.1 µM
- Activity (OVCAR-5 [22]): 143.86%
- Activity (MDA-MB-435): 13.63%
- Activity (SR): 10.62%
- Activity (NCI-H226): 3.87%
- Activity (SN12C): 0.41%
- GI50 (OVCAR-5 [23]): 2.8 µM
- CC50 (OVCAR-5 [23]; [24]): > 100 µM
- GI50 (SF-539): 2.5 µM
- CC50 (SF-539; [24]): > 100 µM
